Assay results reported in ChEMBL document CHEMBL4130443, “Targeting breast cancer stem cells by novel HDAC3-selective inhibitors” (Eur J Med Chem, 2017).
Active and inactive are the calls of the source. The calls are words filed in the database; no cut-off is given here.

How the values were obtained:
[1] = target: Histone deacetylase 3/Nuclear receptor corepressor 2 (HDAC3/NCoR2) (Homo sapiens) (UniProt O15379+Q9Y618); assay: Inhibition of human HDAC3/NCOR2 at 1 uM using p53 (379 to 382 residues) derived fluorogenic peptide RHKKAc; format: protein-complex assay
Method in brief: (§1)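 Isoform profiling run by a commercial vendor with compounds at 1 µM. Values are percent inhibition, each the average of two determinations.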

Histone deacetylase 2 [2] = target: T1, Histone deacetylase 2 (Homo sapiens, UniProt Q92769); assay: Inhibition of human HDAC2 using p53 (379 to 382 residues) derived fluorogenic peptide RHKKAc
T1 sequence (Q92769 whole entry, the tested form may be a part): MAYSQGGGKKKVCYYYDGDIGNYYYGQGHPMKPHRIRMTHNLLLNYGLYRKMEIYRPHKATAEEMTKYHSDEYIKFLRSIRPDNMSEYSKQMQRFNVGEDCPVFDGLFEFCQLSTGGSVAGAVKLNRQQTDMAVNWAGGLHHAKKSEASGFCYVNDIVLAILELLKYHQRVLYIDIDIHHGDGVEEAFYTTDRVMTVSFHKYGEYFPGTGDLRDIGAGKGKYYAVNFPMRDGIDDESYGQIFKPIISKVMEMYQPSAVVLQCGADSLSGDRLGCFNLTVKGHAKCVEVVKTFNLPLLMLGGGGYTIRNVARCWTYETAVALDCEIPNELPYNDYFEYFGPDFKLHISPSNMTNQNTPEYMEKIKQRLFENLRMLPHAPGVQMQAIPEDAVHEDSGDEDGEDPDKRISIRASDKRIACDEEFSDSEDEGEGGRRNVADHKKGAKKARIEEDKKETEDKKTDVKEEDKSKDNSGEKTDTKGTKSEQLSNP

Histone deacetylase 1 [3] = target: T2, Histone deacetylase 1 (Homo sapiens, UniProt Q13547); assay: Inhibition of human HDAC1 using p53 (379 to 382 residues) derived fluorogenic peptide RHKKAc
T2 sequence (Q13547 whole entry, the tested form may be a part): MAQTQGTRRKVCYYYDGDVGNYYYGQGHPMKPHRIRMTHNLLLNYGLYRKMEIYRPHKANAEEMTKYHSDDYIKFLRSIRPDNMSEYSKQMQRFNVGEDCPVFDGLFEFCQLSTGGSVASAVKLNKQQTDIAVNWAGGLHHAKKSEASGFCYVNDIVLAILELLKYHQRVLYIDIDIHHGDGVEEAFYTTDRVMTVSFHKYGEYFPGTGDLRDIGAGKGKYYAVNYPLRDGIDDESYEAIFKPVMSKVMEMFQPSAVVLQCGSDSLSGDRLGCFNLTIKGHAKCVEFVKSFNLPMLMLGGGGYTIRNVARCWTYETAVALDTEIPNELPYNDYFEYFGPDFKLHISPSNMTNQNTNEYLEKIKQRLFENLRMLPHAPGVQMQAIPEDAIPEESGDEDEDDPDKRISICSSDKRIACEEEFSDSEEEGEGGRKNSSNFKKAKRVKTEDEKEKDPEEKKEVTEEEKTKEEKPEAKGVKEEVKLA

[4] = target: Histone deacetylase 3/Nuclear receptor corepressor 2 (HDAC3/NCoR2) (Homo sapiens, UniProt O15379); assay: Inhibition of human HDAC3/NCOR2 using p53 (379 to 382 residues) derived fluorogenic peptide RHKKAc; format: protein-complex assay
Histone deacetylase 2 [5] = target: T1, Histone deacetylase 2; assay: Inhibition of human HDAC2 at 1 uM using p53 (379 to 382 residues) derived fluorogenic peptide RHKKAc; method in brief: as §1
Histone deacetylase 1 [6] = target: T2, Histone deacetylase 1; assay: Inhibition of human HDAC1 at 1 uM using p53 (379 to 382 residues) derived fluorogenic peptide RHKKAc; method in brief: as §1
Homo sapiens = organism: Homo sapiens; assay: Selectivity index, ratio of IC50 for human HDAC1 to IC50 for human HDAC3
[7] = target: Histone deacetylase 4 (Homo sapiens) (UniProt P56524); assay: Inhibition of human HDAC4 at 1 uM using Boc-Lys(trifluoroacetyl)-AMC substrate; method in brief: as §1
Histone deacetylase 4 (Homo sapiens), sequence (P56524 whole entry): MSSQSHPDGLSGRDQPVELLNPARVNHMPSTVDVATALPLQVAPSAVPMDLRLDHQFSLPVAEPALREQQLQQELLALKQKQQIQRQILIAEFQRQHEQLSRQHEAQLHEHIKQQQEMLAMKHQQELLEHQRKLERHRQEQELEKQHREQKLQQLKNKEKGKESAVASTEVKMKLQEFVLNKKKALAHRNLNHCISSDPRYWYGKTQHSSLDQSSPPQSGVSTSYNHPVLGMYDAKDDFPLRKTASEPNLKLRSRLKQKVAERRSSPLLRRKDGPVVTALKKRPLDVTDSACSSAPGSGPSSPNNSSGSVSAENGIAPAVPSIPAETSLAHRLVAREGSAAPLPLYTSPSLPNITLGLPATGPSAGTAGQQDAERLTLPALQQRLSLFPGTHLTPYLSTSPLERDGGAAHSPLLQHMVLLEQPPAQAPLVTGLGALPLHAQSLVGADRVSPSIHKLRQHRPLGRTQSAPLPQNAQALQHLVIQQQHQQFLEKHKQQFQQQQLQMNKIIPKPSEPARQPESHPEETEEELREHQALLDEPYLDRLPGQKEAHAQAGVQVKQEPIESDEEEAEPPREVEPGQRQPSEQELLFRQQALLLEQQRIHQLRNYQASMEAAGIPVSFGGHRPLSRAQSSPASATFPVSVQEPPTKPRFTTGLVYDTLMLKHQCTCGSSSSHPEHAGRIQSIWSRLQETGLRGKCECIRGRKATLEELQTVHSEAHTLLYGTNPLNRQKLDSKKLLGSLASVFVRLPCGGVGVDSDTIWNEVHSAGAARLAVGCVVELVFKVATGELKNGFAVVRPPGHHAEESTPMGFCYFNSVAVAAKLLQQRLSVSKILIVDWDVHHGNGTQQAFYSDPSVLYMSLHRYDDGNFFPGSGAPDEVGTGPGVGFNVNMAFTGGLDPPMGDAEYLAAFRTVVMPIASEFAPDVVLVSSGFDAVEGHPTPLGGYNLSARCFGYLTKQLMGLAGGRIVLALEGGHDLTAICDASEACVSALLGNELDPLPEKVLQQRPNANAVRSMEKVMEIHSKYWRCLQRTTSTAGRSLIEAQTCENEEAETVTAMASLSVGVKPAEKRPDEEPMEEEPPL

[8] = target: Histone deacetylase 5 (Homo sapiens) (UniProt Q9UQL6); assay: Inhibition of human HDAC5 at 1 uM using Boc-Lys(trifluoroacetyl)-AMC substrate; method in brief: as §1
Histone deacetylase 5 (Homo sapiens), sequence (Q9UQL6 whole entry, the tested form may be a part): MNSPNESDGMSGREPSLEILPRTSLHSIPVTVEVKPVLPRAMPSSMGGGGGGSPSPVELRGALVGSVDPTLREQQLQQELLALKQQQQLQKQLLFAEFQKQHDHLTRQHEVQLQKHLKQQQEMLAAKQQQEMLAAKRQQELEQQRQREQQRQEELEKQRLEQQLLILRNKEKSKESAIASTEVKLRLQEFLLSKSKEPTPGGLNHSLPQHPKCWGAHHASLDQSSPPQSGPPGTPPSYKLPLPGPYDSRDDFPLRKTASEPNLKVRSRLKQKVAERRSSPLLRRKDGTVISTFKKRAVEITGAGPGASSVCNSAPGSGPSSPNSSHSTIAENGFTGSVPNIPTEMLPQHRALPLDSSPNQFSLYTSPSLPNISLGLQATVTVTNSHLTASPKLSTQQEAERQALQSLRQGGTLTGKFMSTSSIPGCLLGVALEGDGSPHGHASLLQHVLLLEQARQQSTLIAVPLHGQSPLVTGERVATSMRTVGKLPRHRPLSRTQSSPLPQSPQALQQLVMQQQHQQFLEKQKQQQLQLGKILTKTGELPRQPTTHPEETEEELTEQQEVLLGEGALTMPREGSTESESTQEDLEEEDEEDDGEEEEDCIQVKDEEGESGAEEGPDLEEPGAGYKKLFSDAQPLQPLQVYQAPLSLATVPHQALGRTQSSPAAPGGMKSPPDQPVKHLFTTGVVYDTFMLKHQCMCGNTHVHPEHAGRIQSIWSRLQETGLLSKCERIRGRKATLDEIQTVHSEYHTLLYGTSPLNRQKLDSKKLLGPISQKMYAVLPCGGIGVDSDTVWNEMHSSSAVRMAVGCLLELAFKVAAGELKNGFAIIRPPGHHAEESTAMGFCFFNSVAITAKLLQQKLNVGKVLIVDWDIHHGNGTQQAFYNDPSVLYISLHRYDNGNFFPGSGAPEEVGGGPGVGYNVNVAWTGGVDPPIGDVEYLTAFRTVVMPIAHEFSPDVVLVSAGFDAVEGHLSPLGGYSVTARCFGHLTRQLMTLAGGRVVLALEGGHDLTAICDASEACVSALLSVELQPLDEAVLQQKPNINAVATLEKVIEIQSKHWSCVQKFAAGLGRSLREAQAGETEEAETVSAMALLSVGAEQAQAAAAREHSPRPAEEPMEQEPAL

[9] = target: T3, Protein deacetylase HDAC6 (Homo sapiens) (UniProt Q9UBN7); assay: Inhibition of human HDAC6 at 1 uM using p53 (379 to 382 residues) derived fluorogenic peptide RHKKAc; method in brief: as §1
T3 sequence (whole entry): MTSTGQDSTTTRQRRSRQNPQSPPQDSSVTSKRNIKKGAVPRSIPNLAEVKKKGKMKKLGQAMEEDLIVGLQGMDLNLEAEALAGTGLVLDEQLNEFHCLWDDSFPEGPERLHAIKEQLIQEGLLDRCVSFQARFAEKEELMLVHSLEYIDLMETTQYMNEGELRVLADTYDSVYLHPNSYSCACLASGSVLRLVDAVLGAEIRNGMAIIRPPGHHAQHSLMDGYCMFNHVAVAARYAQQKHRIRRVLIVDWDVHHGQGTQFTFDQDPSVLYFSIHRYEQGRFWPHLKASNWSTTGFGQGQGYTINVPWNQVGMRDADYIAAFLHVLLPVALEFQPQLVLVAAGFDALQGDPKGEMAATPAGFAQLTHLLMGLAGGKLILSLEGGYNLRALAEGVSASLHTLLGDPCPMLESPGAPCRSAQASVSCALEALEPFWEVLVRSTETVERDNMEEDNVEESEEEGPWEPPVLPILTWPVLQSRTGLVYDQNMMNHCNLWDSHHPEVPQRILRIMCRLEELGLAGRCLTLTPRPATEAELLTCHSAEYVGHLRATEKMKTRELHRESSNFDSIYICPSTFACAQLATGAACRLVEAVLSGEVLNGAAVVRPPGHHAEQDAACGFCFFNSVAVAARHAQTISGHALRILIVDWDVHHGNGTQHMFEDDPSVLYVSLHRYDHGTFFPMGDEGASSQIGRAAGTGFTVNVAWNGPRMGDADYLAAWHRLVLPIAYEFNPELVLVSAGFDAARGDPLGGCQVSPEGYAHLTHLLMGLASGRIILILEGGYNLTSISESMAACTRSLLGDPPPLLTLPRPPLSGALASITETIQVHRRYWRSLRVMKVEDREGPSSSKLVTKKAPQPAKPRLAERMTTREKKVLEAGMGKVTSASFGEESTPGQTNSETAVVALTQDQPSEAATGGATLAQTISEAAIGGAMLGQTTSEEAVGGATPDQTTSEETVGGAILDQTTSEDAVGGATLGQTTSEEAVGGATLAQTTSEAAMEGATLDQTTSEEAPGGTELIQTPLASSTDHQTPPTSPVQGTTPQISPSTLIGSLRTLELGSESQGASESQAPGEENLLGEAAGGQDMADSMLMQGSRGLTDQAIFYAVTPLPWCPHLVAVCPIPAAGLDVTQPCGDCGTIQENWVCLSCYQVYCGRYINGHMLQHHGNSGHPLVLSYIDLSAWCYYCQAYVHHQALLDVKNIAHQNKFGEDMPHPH

[10] = target: T4, Histone deacetylase 8 (Homo sapiens) (UniProt Q9BY41); assay: Inhibition of human HDAC8 at 1 uM using p53 (379 to 382 residues) derived fluorogenic peptide RHKAcKAc; method in brief: as §1
T4 sequence (whole entry): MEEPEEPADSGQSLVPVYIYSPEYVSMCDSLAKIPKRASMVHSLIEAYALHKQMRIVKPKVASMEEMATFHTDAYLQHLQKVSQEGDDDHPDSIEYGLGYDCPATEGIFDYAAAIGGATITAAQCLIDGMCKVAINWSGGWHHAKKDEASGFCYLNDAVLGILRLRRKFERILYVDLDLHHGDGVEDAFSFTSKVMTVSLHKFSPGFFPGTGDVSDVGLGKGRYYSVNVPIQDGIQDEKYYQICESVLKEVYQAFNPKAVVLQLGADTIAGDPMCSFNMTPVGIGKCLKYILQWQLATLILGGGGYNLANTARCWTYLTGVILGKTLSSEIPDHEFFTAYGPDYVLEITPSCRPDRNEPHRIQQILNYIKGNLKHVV

[11] = target: T3, Protein deacetylase HDAC6 (Homo sapiens); assay: Inhibition of HDAC6 in human MDA-MB-231 cells assessed as increase in histone H3K9 acetylation at 0.1 to 2.5uM incubated for 48 hrs by Western blot method; format: cell-based; conditions: in the assay text read “tubulin acetylation” for “histone H3K9 acetylation”
Method in brief: (§2)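 Cells treated 48 h at the indicated concentrations, with a reference HDAC inhibitor at 0.25 µM as positive control on each blot. Lysed in 1% SDS, 10 mM EDTA, 50 mM Tris-HCl pH 8.1 with protease/phosphatase inhibitors, then sonicated. Equal protein by SDS-PAGE on nitrocellulose. Primary antibodies 1:1000 overnight at 4°C, HRP secondary, ECL. Blots for pan-H3 and H3K9 acetylation, tubulin acetylation and Notch1.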

[12] = target: T4, Histone deacetylase 8 (Homo sapiens); assay: Inhibition of HDAC8 in human MDA-MB-231 cells assessed as reduction in Notch1 expression at 0.1 to 2.5uM incubated for 48 hrs by Western blot method; format: cell-based; method in brief: as §2

| inhibition [1] | IC50 (Histone deacetylase 2 [2]) [nM] | IC50 (Histone deacetylase 1 [3]) [nM] | IC50 [4] [nM] | inhibition (Histone deacetylase 2 [5]) | inhibition (Histone deacetylase 1 [6]) | Ratio IC50 (Homo sapiens) | inhibition [7] [%] | inhibition [8] [%] | inhibition [9] [%] | inhibition [10] [%] | inhibition [11] | inhibition [12] | Structure (SMILES) |
| --- | --- | --- | --- | --- | --- | --- | --- | --- | --- | --- | --- | --- | --- |
| inactive | 7800 | 1300 | > 10000 | inactive | inactive |  |  |  |  |  |  |  | Nc1cc(F)ccc1NC(=O)c1ccc(NC(=O)CCc2ccccc2)cn1 |
|  | 4800 | 2500 | 170 |  |  | 14.7 |  |  |  |  |  |  | CC[C@H](C(=O)Nc1ccc(C(=O)Nc2ccc(F)cc2N)cc1)c1ccccc1 |
|  | 2700 | 5500 | 200 |  |  |  |  |  |  |  |  |  | Nc1cc(F)ccc1NC(=O)c1ccc(NC(=O)Cc2ccc(F)cc2)cc1 |
|  | 1100 | 1200 | 800 |  |  |  |  |  |  |  |  |  | Nc1cc(F)ccc1NC(=O)c1ccc(NC(=O)CCc2ccccc2)cc1 |
|  | 3400 | 3200 | 230 |  |  | 13 |  |  |  |  |  |  | C[C@H](C(=O)Nc1ccc(C(=O)Nc2ccc(F)cc2N)cc1)c1ccccc1 |
|  | 2000 | 1100 | 520 |  |  |  |  |  |  |  |  |  | Nc1cc(F)ccc1NC(=O)c1ccc(NC(=O)Cc2ccccc2)cn1 |
| 36% | 1300 | 1500 | 200 | 32% | 41% |  | 0 | 0 | 0 | 5 |  |  | Nc1cc(F)ccc1NC(=O)c1ccc(NC(=O)Cc2ccc(C(F)(F)F)cc2)cc1 |
|  | 2500 | 1500 | 300 |  |  |  |  |  |  |  | inactive | inactive | CC(C)[C@H](C(=O)Nc1ccc(C(=O)Nc2ccc(F)cc2N)nc1)c1ccccc1 |
|  | 2000 | 1400 | 130 |  |  |  |  |  |  |  | inactive | inactive | C[C@H](C(=O)Nc1ccc(C(=O)Nc2ccc(F)cc2N)nc1)c1ccccc1 |
| 82% | > 10000 | > 10000 | 200 | 9% | 0% |  | 0 | 3 | 0 | 14 |  |  | Nc1cc(F)ccc1NC(=O)c1ccc(NC(=O)C2CC2c2ccccc2)cc1 (configuration not stated) |
|  | > 10000 | > 10000 | > 10000 |  |  |  |  |  |  |  |  |  | Nc1cc(F)ccc1NC(=O)c1ccc(NC(=O)Cc2ccc(C(F)(F)F)cc2)cn1 |
| 78% | 1800 | 1200 | 1000 | 26% | 42% | 1.2 | 0 | 0 | 0 | 6 |  |  | CC(C)[C@@H](C(=O)Nc1ccc(C(=O)Nc2ccc(F)cc2N)cc1)c1ccccc1 |
|  | 2100 | 1300 | 200 |  |  |  |  |  |  |  |  |  | Nc1cc(F)ccc1NC(=O)c1ccc(NC(=O)[C@@H]2C[C@@H]2c2ccccc2)cc1 (relative stereo) |
|  | 1200 | 1200 | 110 |  |  | 10.9 |  |  |  |  |  |  | CC[C@@H](C(=O)Nc1ccc(C(=O)Nc2ccc(F)cc2N)cc1)c1ccccc1 |
|  | 8400 | > 10000 | 1700 |  |  |  |  |  |  |  |  |  | CC(C)[C@@H](C(=O)Nc1ccc(C(=O)Nc2ccc(F)cc2N)cn1)c1ccccc1 |
|  | 2800 | 1800 | 210 |  |  | 8.6 |  |  |  |  |  |  | C[C@@H](C(=O)Nc1ccc(C(=O)Nc2ccc(F)cc2N)cc1)c1ccccc1 |
|  | 4200 | 610 | 530 |  |  |  |  |  |  |  |  |  | CC[C@H](C(=O)Nc1ccc(C(=O)Nc2ccc(F)cc2N)nc1)c1ccccc1 |
| 36% |  |  |  | 34% | 49% |  | 6 | 0 | 4 | 0 |  |  | CC(C)(C(=O)Nc1ccc(C(=O)Nc2ccccc2N)cc1)c1ccccc1 |
|  | 4900 | 1200 | 1000 |  |  |  |  |  |  |  |  |  | Nc1cc(F)ccc1NC(=O)c1ccc(NC(=O)C2CC2c2ccccc2)cn1 (configuration not stated) |
|  | 3000 | 760 | 580 |  |  |  |  |  |  |  | inactive | inactive | C[C@@H](C(=O)Nc1ccc(C(=O)Nc2ccc(F)cc2N)nc1)c1ccccc1 |
|  | 3000 | 370 | 390 |  |  |  |  |  |  |  |  |  | Nc1cc(F)ccc1NC(=O)c1ccc(NC(=O)Cc2ccc(F)cc2)cn1 |
| 0% |  |  |  | 4% | 6% |  | 3 | 0 | 0 | 0 |  |  | CC(C)[C@@H](C(=O)Nc1ccc(C(=O)Nc2ccc(C(F)(F)F)cc2N)cc1)c1ccccc1 |
|  | 630 | 300 | 60 |  |  |  |  |  |  |  | inactive | inactive | CC[C@@H](C(=O)Nc1ccc(C(=O)Nc2ccc(F)cc2N)nc1)c1ccccc1 |
|  | 1100 | 520 | 80 |  |  | 6.5 |  |  |  |  | inactive | inactive | CC(C)[C@@H](C(=O)Nc1ccc(C(=O)Nc2ccc(F)cc2N)nc1)c1ccccc1 |
| 33% |  |  |  | 38% | 78% |  | 0 | 0 | 0 | 0 |  |  | Nc1ccccc1NC(=O)c1ccc(NC(=O)Cc2ccc(C(F)(F)F)cc2)cc1 |
